ChEMBL document CHEMBL1157464, “1-[(3-Aryloxy-3-aryl)propyl]-1H-imidazoles, new imidazoles with potent activity against Candida albicans and dermatophytes. Synthesis, structure-activity relationship, and molecular modeling studies” (J Med Chem, 2008)
Converted amounts (≈) assume the structure as drawn.

Experiments:
Arthrodermataceae [1] = experiment: Antifungal activity against dermatophytes at 28 degC after 7 days by broth microdilution test; type: functional; conditions: 168 h
How it was run: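 Ten clinical isolates (two M. canis, five M. gypseum, three T. mentagrophytes) tested by NCCLS M38-A broth microdilution in MOPS-buffered RPMI 1640, pH 7.0, over 0.25–128 µg/mL. Conidial/hyphal suspension from PDA slants (28 °C, 7 days) adjusted to 65–70% transmittance at OD530, then diluted 1:50.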

Arthrodermataceae [2] = experiment: Antifungal activity against dermatophytes at 28 degC after 48 to 96 hrs by broth microdilution test
Candida albicans [3] = experiment: Antifungal activity against fluconazole-sensitive Candida albicans Fe40 at 35 degC after 48 hrs by broth microdilution test; type: functional
How it was run: (§1)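 Broth microdilution per NCCLS M27-A2. Stocks in 100% DMSO, diluted in RPMI 1640 with 0.165 M MOPS at pH 7.0; final range 0.25–128 µg/mL. Inoculum 1000–5000 cells/mL from SDA subcultures. […] C. parapsilosis ATCC22019 served as QC strain.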

Arthrodermataceae [4] = experiment: Antifungal activity against dermatophytes at 28 degC after 5 days by broth microdilution test; conditions: for MFC: Arthrodermataceae
Candida albicans [5] = experiment: Antifungal activity against Candida albicans ATCC 10261 at 35 degC after 48 to 96 hrs by broth microdilution test; type: functional
How it was run: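 Minimal fungicidal concentration for Candida. […] MFC is the lowest concentration allowing fewer than two colonies (99% killing).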

Candida albicans [6] = experiment: Antifungal activity against fluconazole-resistant Candida albicans isolated from oropharyngeal or vaginal disease patient after 48 hrs by broth microdilution test; type: functional
Candida albicans [7] = experiment: Antifungal activity against Candida albicans ATCC 10261 at 35 degC after 48 hrs by broth microdilution test; type: functional; conditions: for MIC50: read-out: MIC50; how it was run: as §1
Candida parapsilosis = experiment: Antifungal activity against Candida parapsilosis ATCC 22019 at 35 degC after 48 hrs by broth microdilution test; type: functional; conditions: for MFC: read-out: MFC; how it was run: as §1
[8] = Cytotoxicity against human K562 cells after assessed as reduction of cell viability 24 hrs by MTT assay; type: cell-based
How it was run: (§2)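 U937 and K562 cells, from ATCC, plated at 5 × 10^4/mL in phenol-red-free RPMI-1640 with 20% FBS and penicillin/streptomycin. Compounds added 2 h later at 25–100 µg/mL, then 24 h at 37 °C. MTT at 1 mg/mL for 3 h, formazan dissolved in isopropanol with 0.1 N HCl, absorbance read at 570 nm. CC50 is the concentration reducing viability by 50% versus the drug-free control.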

[9] = Cytotoxicity against human U937 cells assessed as reduction of cell viability after 24 hrs by MTT assay; type: cell-based, U-937; how it was run: as §2
[10] = Candida albicans, ATCC 10261, read-out: MFC
[11] = Candida albicans, ATCC 10261, 48 h, read-out: MIC
[12] = Candida albicans, ATCC 10261, 48 h
[13] = Candida albicans, ATCC 10261, 48 h, read-out: MIC90
[14] = Lodderomyces parapsilosis, ATCC 22019, 48 h
[15] = Lodderomyces parapsilosis, ATCC 22019, 48 h, read-out: MIC

Row | Compound | MIC (Arthrodermataceae [1]) | MIC50 (Arthrodermataceae [1]) | MIC90 (Arthrodermataceae [1]) | MFC50 (Arthrodermataceae [2]) | MIC (Candida albicans [3]) | MFC90 (Arthrodermataceae [4]) | MFC (Arthrodermataceae [4]) | MFC50 (Candida albicans [5]) | MFC90 (Candida albicans [5]) | MFC (Candida albicans [5]; [10]) | MIC (Candida albicans [6]) | MIC (Candida albicans [7]; [11]) | MIC50 (Candida albicans [7]; [12]) | MIC90 (Candida albicans [7]; [13]) | MFC (Candida parapsilosis; [14]) | MIC (Candida parapsilosis; [15]) | CC50 at 24 h [8] | CC50 at 24 h [9] | further results
1 | C[C@@H](c1ncncc1F)[C@](O)(Cn1cncn1)c1ccc(F)cc1F [VORICONAZOLE] | 0.03 µg/mL (≈ 0.0859 µM) | 0.016 µg/mL (≈ 0.0458 µM) | 0.06 µg/mL (≈ 0.172 µM) | 1 µg/mL (≈ 2.86 µM) | 0.016 µg/mL (≈ 0.0458 µM) | 1 µg/mL (≈ 2.86 µM) | 0.9 µg/mL (≈ 2.58 µM) | >16 µg/mL | >16 µg/mL | 26 µg/mL (≈ 74.4 µM) | 16 µg/mL (≈ 45.8 µM) | 0.89 µg/mL (≈ 2.55 µM) | 0.25 µg/mL (≈ 0.716 µM) | > 1 µg/mL | 0.125 µg/mL (≈ 0.358 µM) | 0.015 µg/mL (≈ 0.0429 µM) | – | – | –
2 | Clc1ccc(OC(CCn2ccnc2)c2ccccc2)c(Cl)c1 (racemic) | 9.2 µg/mL (≈ 26.5 µM) | 8 µg/mL (≈ 23 µM) | 8 µg/mL (≈ 23 µM) | 16 µg/mL (≈ 46.1 µM) | 2 µg/mL (≈ 5.76 µM) | 32 µg/mL (≈ 92.2 µM) | 28.8 µg/mL (≈ 82.9 µM) | 8 µg/mL (≈ 23 µM) | 16 µg/mL (≈ 46.1 µM) | – | 7.2 µg/mL (≈ 20.7 µM) | – | 8 µg/mL (≈ 23 µM) | – | 8 µg/mL (≈ 23 µM) | – | 121 µM | 166 µM | MFC (Candida albicans [5]): 11.4 µg/mL (≈ 32.8 µM); MIC (Candida albicans [7]): 5.3 µg/mL (≈ 15.3 µM); MIC90 (Candida albicans [7]): 8 µg/mL (≈ 23 µM); MIC (Candida parapsilosis): 2 µg/mL (≈ 5.76 µM)
3 | Clc1ccc(OC(CCn2ccnc2)c2ccccc2)cc1 (configuration not stated) | 18.4 µg/mL (≈ 58.8 µM) | 16 µg/mL (≈ 51.2 µM) | 32 µg/mL (≈ 102 µM) | 16 µg/mL (≈ 51.2 µM) | 2 µg/mL (≈ 6.39 µM) | 32 µg/mL (≈ 102 µM) | 25.6 µg/mL (≈ 81.8 µM) | 8 µg/mL (≈ 25.6 µM) | 16 µg/mL (≈ 51.2 µM) | 10.3 µg/mL (≈ 32.9 µM) | 6.4 µg/mL (≈ 20.5 µM) | 3.3 µg/mL (≈ 10.5 µM) | 2 µg/mL (≈ 6.39 µM) | 4 µg/mL (≈ 12.8 µM) | 32 µg/mL (≈ 102 µM) | 4 µg/mL (≈ 12.8 µM) | 256 µM | 200 µM | –
4 | Clc1ccc(OC(CCn2ccnc2)c2ccc(Cl)cc2)cc1 (configuration not stated) | – | – | – | – | 4 µg/mL (≈ 11.5 µM) | – | – | 16 µg/mL (≈ 46.1 µM) | 32 µg/mL (≈ 92.2 µM) | 21.5 µg/mL (≈ 61.9 µM) | 8 µg/mL (≈ 23 µM) | 5.5 µg/mL (≈ 15.8 µM) | 4 µg/mL (≈ 11.5 µM) | 8 µg/mL (≈ 23 µM) | 8 µg/mL (≈ 23 µM) | 4 µg/mL (≈ 11.5 µM) | 265 µM | 327 µM | –
5 | Clc1ccc(C(CCn2ccnc2)Oc2c(Cl)cccc2Cl)cc1 (configuration not stated) | – | – | – | – | 2 µg/mL (≈ 5.24 µM) | – | – | 8 µg/mL (≈ 21 µM) | 16 µg/mL (≈ 41.9 µM) | 14.7 µg/mL (≈ 38.5 µM) | 6.8 µg/mL (≈ 17.8 µM) | 5 µg/mL (≈ 13.1 µM) | 2 µg/mL (≈ 5.24 µM) | 8 µg/mL (≈ 21 µM) | 4 µg/mL (≈ 10.5 µM) | 1 µg/mL (≈ 2.62 µM) | 135 µM | 271 µM | –
6 | CCC(C)n1ncn(-c2ccc(N3CCN(c4ccc(OC[C@@H]5CO[C@@](Cn6cncn6)(c6ccc(Cl)cc6Cl)O5)cc4)CC3)cc2)c1=O (some centres not stated) [ITRACONAZOLE] | 0.14 µg/mL (≈ 0.198 µM) | 0.125 µg/mL (≈ 0.177 µM) | 0.25 µg/mL (≈ 0.354 µM) | 1 µg/mL (≈ 1.42 µM) | 0.031 µg/mL (≈ 0.0439 µM) | 2 µg/mL (≈ 2.83 µM) | 1.4 µg/mL (≈ 1.98 µM) | >1 µg/mL | >1 µg/mL | > 1 µg/mL | 16 µg/mL (≈ 22.7 µM) | 0.5 µg/mL (≈ 0.709 µM) | 0.5 µg/mL (≈ 0.709 µM) | 1 µg/mL (≈ 1.42 µM) | 0.25 µg/mL (≈ 0.354 µM) | 0.06 µg/mL (≈ 0.085 µM) | – | – | –
7 | Cc1ccc(OC(CCn2ccnc2)c2ccccc2)cc1 (racemic) | 17.2 µg/mL (≈ 58.8 µM) | 16 µg/mL (≈ 54.7 µM) | 32 µg/mL (≈ 109 µM) | 32 µg/mL (≈ 109 µM) | – | 32 µg/mL (≈ 109 µM) | 28.8 µg/mL (≈ 98.5 µM) | 16 µg/mL (≈ 54.7 µM) | 16 µg/mL (≈ 54.7 µM) | – | – | – | 8 µg/mL (≈ 27.4 µM) | – | 16 µg/mL (≈ 54.7 µM) | 2 µg/mL (≈ 6.84 µM) | 95.9 µM | 141 µM | MFC (Candida albicans [5]): 13.6 µg/mL (≈ 46.5 µM); MIC (Candida albicans [7]): 9.4 µg/mL (≈ 32.1 µM); MIC90 (Candida albicans [7]): 16 µg/mL (≈ 54.7 µM)
8 | Cc1ccc(C(CCn2ccnc2)Oc2cc(Cl)cc(Cl)c2)cc1 (configuration not stated) | 5.6 µg/mL (≈ 15.5 µM) | 4 µg/mL (≈ 11.1 µM) | 8 µg/mL (≈ 22.1 µM) | 16 µg/mL (≈ 44.3 µM) | – | 16 µg/mL (≈ 44.3 µM) | 14.4 µg/mL (≈ 39.9 µM) | 16 µg/mL (≈ 44.3 µM) | 64 µg/mL (≈ 177 µM) | 34.6 µg/mL (≈ 95.8 µM) | – | 11.9 µg/mL (≈ 32.9 µM) | 16 µg/mL (≈ 44.3 µM) | 16 µg/mL (≈ 44.3 µM) | 8 µg/mL (≈ 22.1 µM) | 1 µg/mL (≈ 2.77 µM) | 98 µM | 160 µM | –
9 | c1ccc(OC(CCn2ccnc2)c2ccccc2)cc1 (configuration not stated) | 24.1 µg/mL (≈ 86.6 µM) | 16 µg/mL (≈ 57.5 µM) | 32 µg/mL (≈ 115 µM) | 64 µg/mL (≈ 230 µM) | – | 64 µg/mL (≈ 230 µM) | 56.5 µg/mL (≈ 203 µM) | 64 µg/mL (≈ 230 µM) | 128 µg/mL (≈ 460 µM) | 83.2 µg/mL (≈ 299 µM) | – | 62.7 µg/mL (≈ 225 µM) | 32 µg/mL (≈ 115 µM) | 128 µg/mL (≈ 460 µM) | 32 µg/mL (≈ 115 µM) | 16 µg/mL (≈ 57.5 µM) | 220 µM | 201 µM | –
10 | Clc1ccc(C(CCn2ccnc2)Oc2ccccc2Cl)cc1 (configuration not stated) | – | – | – | – | 8 µg/mL (≈ 23 µM) | – | – | 32 µg/mL (≈ 92.2 µM) | 32 µg/mL (≈ 92.2 µM) | 27 µg/mL (≈ 77.8 µM) | 8 µg/mL (≈ 23 µM) | 7.7 µg/mL (≈ 22.2 µM) | 8 µg/mL (≈ 23 µM) | 8 µg/mL (≈ 23 µM) | 32 µg/mL (≈ 92.2 µM) | 4 µg/mL (≈ 11.5 µM) | 205 µM | 209 µM | –
